From ChEMBL document CHEMBL1137774, “Conjugation of 2-(1'-hexyloxyethyl)-2-devinylpyropheophorbide-a (HPPH) to carbohydrates changes its subcellular distribution and enhances photodynamic activity in vivo” (J Med Chem, 2009)

Assays:
[1] = Partition coefficient, log P of the compound; assay type: physicochemical; settings: octanol/water
[2] = Drug uptake in ABCG2-expressing mouse RIF cells assessed as increase in mitochondrial localization at 3 uM for 24 hrs in presence of 10% FCS by fluorescence microscopy; assay type: ADME, cell-based; settings: 2 µM, in the assay text read “2 uM” for “3 uM”
Summary of the method: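 RIF cells grown on poly-L-lysine-coated coverslips, co-incubated with PS and organelle trackers in 10% FCS medium for 3–4 h or 24 h, PBS-washed, imaged at 40× by inverted fluorescence microscopy. Trackers: MitoTracker Green 1 μM 1 h (mitochondria); LysoTracker Green 0.5 μM 0.5 h or 0.1 μm Fluospheres overnight (lysosomes); Bodipy C5 ceramide–albumin 5 μM (Golgi).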

[3] = tested on: RIF; experiment: Photosensitizing activity in ABCG2-expressing mouse RIF cells assessed as induction STAT3 covalent cross linking pretreated for 4 hrs followed by irradiation exposure to 665 nm light at 3 J/cm2 by Western blotting; assay type: functional, cell-based
Summary of the method: (§1)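 Cells incubated 4 h with PS at indicated concentrations in 10% FCS medium, exposed to 665 nm light at 3 J/cm², extracted immediately. STAT-3 cross-linked product detected by Western blot, relative level by densitometry.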

[4] = tested on: Colon 26; experiment: Photosensitizing activity in ABCG2-deficient mouse Colon 26 cells assessed as induction STAT3 covalent cross linking pretreated for 4 hrs followed by irradiation exposure to 665 nm light at 3 J/cm2 by Western blotting; assay type: functional, cell-based; summary of the method: as §1
[5] = Photocytotoxicity against ABCG2-expressing mouse RIF cells xenografted in C3H mouse assessed as tumor control at 0.47 umol/kg, iv followed by exposure to irradiation at 48 J/cm2 relative to control; assay type: functional
Summary of the method: (§2)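 Mice bearing shoulder tumours (C3H/RIF, BALB/c/Colon26) injected intravenously at 0.47 μmol/kg. Tumours irradiated with 665 nm laser 24 h later at 135 J/cm², 75 mW/cm² or 48 J/cm², 7 mW/cm². Tumour volume by calipers, V=(L×W²)×0.5. Groups of 5–10 mice; curves compared by Cox–Mantel test.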

[6] = tested on: Colon 26; experiment: Photocytotoxicity against ABCG2-deficient mouse Colon 26 cells xenografted in BALB/c mouse assessed as tumor control at 0.47 umol/kg, iv followed by exposure to irradiation at 48 J/cm2 relative to control; assay type: functional; summary of the method: as §2
[7] = Photocytotoxicity against ABCG2-expressing mouse RIF cells xenografted in C3H mouse assessed as tumor control at 0.47 umol/kg, iv followed by exposure to irradiation at 135 J/cm2 relative to control; assay type: functional; summary of the method: as §2
[8] = tested on: Mus musculus; experiment: Skin toxicity in ABCG2-expressing mouse RIF cells xenografted in irradiation exposed C3H mouse assessed as foot response after 24 to 96 hrs; assay type: organism-based; settings: in vivo

logP [1]: 6
Drug uptake [2]: Active
SMILES: CCCCCCOC(C)c1c(C)c2cc3nc(c4c5[nH]c(cc6nc(cc1[nH]2)C(C)=C6CC)c(C)c5C(=O)C4)[C@@H](CCC(=O)O)[C@@H]3C (stereo partly drawn) [HPPH]
Activity [3]: Dose-dependent effect
Activity [4]: Dose-dependent effect
Activity [5]: 40%
Activity [6]: 30%
Activity [7]: 50%
Activity [8]: Toxic
